Consider 6 molecules from ChEMBL document CHEMBL5257157, “Biological evaluation of novel amidino substituted coumarin-benzazole hybrids as promising therapeutic agents” (RSC Med Chem, 2023).

Series [1] has as its system K562. The series can be described thus: Antiproliferative activity against human K562 cells assessed as inhibition of cell growth incubated for 72 hrs by CellTiter96 Aqueous One Solution cell proliferation assay. As to conditions: K562, 72 h. The format is functional, cell-based.
Series [2] concerns CAPAN-1. The series can be described thus: Antiproliferative activity against human CAPAN-1 cells assessed as inhibition of cell growth incubated for 72 hrs by CellTiter96 Aqueous One Solution cell proliferation assay. The format is functional, cell-based. To be noted: CAPAN-1, 72 h.
Series [3] relates to Z-138. The series can be described thus: Antiproliferative activity against human Z138 cells assessed as inhibition of cell growth incubated for 72 hrs by CellTiter96 Aqueous One Solution cell proliferation assay. In kind it is functional, cell-based. To be noted: Z-138, 72 h.
Series [4] deals with HCT-116. The series can be described thus: Antiproliferative activity against human HCT-116 cells assessed as inhibition of cell growth incubated for 72 hrs by CellTiter96 Aqueous One Solution cell proliferation assay. The format is functional, cell-based. To be noted: HCT-116, 72 h.
Series [5] concerns NCI-H460. Put plainly: Antiproliferative activity against human NCI-H460 cells assessed as inhibition of cell growth incubated for 72 hrs by CellTiter96 Aqueous One Solution cell proliferation assay. The format is functional, cell-based. As to conditions: NCI-H460, 72 h.
In series [6] the test system is HL-60. The series can be described thus: Antiproliferative activity against human HL-60 cells assessed as inhibition of cell growth incubated for 72 hrs by CellTiter96 Aqueous One Solution cell proliferation assay. In kind it is functional, cell-based. As to conditions: HL-60, 72 h.
For series [7], the system named is LN-229. Put plainly: Antiproliferative activity against human LN-229 cells assessed as inhibition of cell growth incubated for 72 hrs by CellTiter96 Aqueous One Solution cell proliferation assay. In kind it is functional, cell-based. To be noted: LN-229, 72 h.
The nature of series [8]: Antiproliferative activity against human DND41 cells assessed as inhibition of cell growth incubated for 72 hrs by CellTiter96 Aqueous One Solution cell proliferation assay. In kind it is functional, cell-based. To be noted: DND41, 72 h.
In series [9] the test system is CCRF-CEM. The series can be described thus: Antiproliferative activity against human CEM cells assessed as inhibition of cell growth. In kind it is functional, cell-based.
The test system of series [10] is Yellow fever virus. Put plainly: Antiviral activity against Yellow fever virus 17D infected in human Huh-7 cells assessed as inhibition of virus-induced cytopathogenic effect incubated for 3 to 7 days by MTS assay. The format is functional, organism-based. Background: Damage to the host cells serves as the signal in cytopathic effect assays.
In series [11] the test system is Human alphaherpesvirus 1. Put plainly: Antiviral activity against HSV-1 KOS infected in human HEL 299 cells assessed as inhibition of virus-induced cytopathogenic effect incubated for 3 to 7 days by MTS assay. The format is functional, organism-based. As to conditions: Human alphaherpesvirus 1, KOS.
Series [12] in a line: Antioxidant activity assessed as ABTS radical scavenging activity incubated for 5 mins by absorbance based microplate reader analysis. In kind it is functional. The procedure, abridged: (§1)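 Pure compounds tested in three colorimetric antioxidant assays, each run alongside the reference BHT. […] ABTS: direct reaction with ABTS•+ radical cation, reported as IC50. DPPH: scavenging of the stable DPPH radical by proton or electron donation, reported as IC50. FRAP: reducing power, expressed as mmolFe2+/mmolC.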

A short description of series [13]: Cytotoxicity against human HEL 299 cells assessed as inhibition of cell growth incubated for 72 hrs by CellTiter96 Aqueous One Solution cell proliferation assay. In kind it is toxicity, cell-based.
The nature of series [14]: Antioxidant activity assessed as DPPH radical scavenging activity incubated for 5 mins by absorbance based microplate reader analysis. In kind it is functional. In a few lines:
as §1
Background: Loss of DPPH colour is used to gauge radical scavenging.

For series [15], the system named is Huh-7. The series can be described thus: Cytotoxicity against human Huh-7 cells assessed as inhibition of cell growth incubated for 72 hrs by CellTiter96 Aqueous One Solution cell proliferation assay. In kind it is functional.
A short description of series [16]: Antioxidant activity assessed as reduction of Fe3+ complex to Fe2+ analogue by measuring mmolFe2+/mmolc by FRAP assay. The format is functional. The procedure, abridged: as §1
A short description of series [17]: Antiviral activity against HCoV-NL63 infected in human Huh-7 cells assessed as inhibition of virus-induced cytopathogenic effect incubated for 3 to 7 days by MTS assay. The format is functional, cell-based. As to conditions: Human coronavirus NL63, Huh-7.
The nature of series [18]: Cytotoxicity against dog MDCK cells assessed as inhibition of cell growth incubated for 72 hrs by CellTiter96 Aqueous One Solution cell proliferation assay. The format is toxicity, cell-based, Canis lupus familiaris.
Series [19] deals with Human coronavirus OC43. Put plainly: Antiviral activity against HCoV-OC43 infected in human HEL 299 cells assessed as inhibition of virus-induced cytopathogenic effect incubated for 3 to 7 days by MTS assay. To be noted: Betacoronavirus 1, HEL 299. In kind it is functional, organism-based.
In series [20] the test system is Sindbis virus. Put plainly: Antiviral activity against Sindbis virus infected in human Huh-7 cells assessed as inhibition of virus-induced cytopathogenic effect incubated for 3 to 7 days by MTS assay. In kind it is functional, organism-based.
In series [21] the test system is Influenza A virus. Put plainly: Antiviral activity against influenza virus H1N1 infected in dog MDCK cells assessed as inhibition of virus-induced cytopathogenic effect incubated for 3 to 7 days by MTS assay. In kind it is functional, organism-based.
Series [22] has as its system Respiratory syncytial virus. The series can be described thus: Antiviral activity against RSV infected in human HEL 299 cells assessed as inhibition of virus-induced cytopathogenic effect incubated for 3 to 7 days by MTS assay. In kind it is functional, organism-based.
Series [23] deals with Influenza B virus. The series can be described thus: Antiviral activity against influenza B virus infected in dog MDCK cells assessed as inhibition of virus-induced cytopathogenic effect incubated for 3 to 7 days by MTS assay. The format is functional, organism-based.
The test system of series [24] is Zika virus. Put plainly: Antiviral activity against Zika virus Mr776 infected in human Huh-7 cells assessed as inhibition of virus-induced cytopathogenic effect incubated for 3 to 7 days by MTS assay. In kind it is functional, organism-based. As to conditions: Mr776, Huh-7.
Series [25] deals with Human coronavirus 229E. Put plainly: Antiviral activity against HCoV-229E infected in human HEL 299 cells assessed as inhibition of virus-induced cytopathogenic effect incubated for 3 to 7 days by MTS assay. The format is functional, organism-based.
The subject of series [26] is Influenza A virus. The series can be described thus: Antiviral activity against influenza virus H3N2 infected in dog MDCK cells assessed as inhibition of virus-induced cytopathogenic effect incubated for 3 to 7 days by MTS assay. In kind it is functional, organism-based.

What is called IC50 is the point on the concentration scale where inhibition reaches its midpoint. As for `COC(=O)Nc1nc2cc(C(=O)c3cccs3)ccc2[nH]1` [NOCODAZOLE], the IC50 amounted to 0.07 µM in [1]; 0.13 µM in [2]; 0.31 µM in series [3]; 130 nM in series [4]; 0.25 µM in series [5]; 0.1 µM in series [6]. Besides, the IC50 in series [7] worked out at 0.1 µM; in series [8], 0.47 µM.

As to `CCN(CC)c1ccc2cc(-c3nc4cccnc4s3)c(=N)oc2c1`, the IC50 in [9] was determined as 170 nM.

A word on the EC50: it is the concentration needed to bring the measured effect to its halfway point. What is called CC50 is the concentration at which the toxic effect on the cells reaches its halfway point. Turning to `O=c1oc2ccc(Br)cc2c(Cl)c1-c1nc2cc(C3=NCCN3)ccc2[nH]1`, the EC50 in series [10] was above 100 µM; in series [11] it was above 100 µM; in series [17], above 100 µM; in series [19], above 100 µM; in series [20] it was above 100 µM; in series [21], 16.2 µM. Moreover, the EC50 in [22], in series [23], in [24], in series [25] and in series [26] was above 100 µM throughout. The IC50 in series [12] is 260 µM; in series [14] it was 130 µM; in series [1], 9.7 µM; in series [2] it was 29.9 µM; in series [3] it was 6.4 µM; in series [5], above 100 µM. The concentration for half-maximal inhibition (IC50) in series [6] amounted to 49.6 µM; in series [7], 40.9 µM; in series [8] it was 6.2 µM. For the same molecule, the 50% cytotoxic concentration (CC50) at 72 h was found to be 51.6 µM in [13] and 59 µM in series [18]. Besides, the CC50 in [15] amounted to 2.3 µM. Further, the Activity in series [16] was determined as 130 mmol/mmol.

As for `CCN(CC)c1ccc2cc(-c3nc4cc(C5=NCCCN5)ccc4[nH]3)c(=O)oc2c1`, the EC50 is 72.6 µM in series [10]; above 100 µM in series [11]; above 100 µM in series [17]; above 100 µM in [19]; above 100 µM in series [20]; above 100 µM in series [21]. Also, the concentration giving a half-maximal response (EC50) in series [22] was 73.3 µM; in series [23] it was above 100 µM; in [24], 77.7 µM; in series [25], above 100 µM; in [26] it was above 100 µM. For the same molecule, the IC50 in series [12] was 110 µM; in series [14], 610 µM; in series [1] it was 63.5 µM; in [2], 66.7 µM; in [3], 67.3 µM; in series [5] it was above 100 µM. Also, the IC50 in [6] stood at 63.8 µM; in series [7] it was 97 µM; in [8], 10.8 µM. The half-maximal cytotoxic concentration (CC50) at 72 h in [13] was above 100 µM; in series [18] it was 43.4 µM. The cytotoxic concentration (CC50) in series [15] was above 100 µM. Besides, the Activity in series [16] stood at 28.8 mmol/mmol.

Consider `CCN(CC)c1ccc2cc(-c3nc4ccccc4[nH]3)c(=N)oc2c1`, for which, in series [9], the IC50 worked out at 59 nM.

Consider `Cc1ccc2oc(=O)c(-c3nc4cc(C5=NCCCN5)ccc4[nH]3)c(Cl)c2c1`, for which the 50% effective concentration (EC50) in series [10] was above 100 µM; in [11], above 100 µM; in series [17], above 100 µM; in series [19], 74.2 µM; in series [20] it was above 100 µM; in series [21] it was above 100 µM. The EC50 in series [22] was 64.1 µM; in series [23], above 100 µM; in series [24], above 100 µM; in series [25] it was above 100 µM; in series [26] it was above 100 µM. Further, the IC50 is 460 µM in series [12]; 520 µM in series [14]; above 100 µM in series [1]; 71.9 µM in series [2]; 48.1 µM in [3]; above 100 µM in series [5]. In addition, the values for the half-maximal inhibitory concentration (IC50) in [6], in [7] and in [8] were 64.2 µM, above 100 µM and 16.9 µM, respectively. The figures for the CC50 at 72 h in series [13] and in series [18] were above 100 µM and 77.1 µM, respectively. Also, the half-maximal cytotoxic concentration (CC50) in [15] came to 78.7 µM. In addition, in [16], the Activity is 47.8 mmol/mmol.
